This note sets out measurements from ChEMBL document CHEMBL4190306, “Synthesis and structure-activity relationship study of novel 3-heteroarylcoumarins based on pyridazine scaffold as selective MAO-B inhibitors” (Eur J Med Chem, 2017).

Data set [1] concerns the target T1, Amine oxidase [flavin-containing] B (Homo sapiens, UniProt P27338).
T1 sequence (P27338 whole entry): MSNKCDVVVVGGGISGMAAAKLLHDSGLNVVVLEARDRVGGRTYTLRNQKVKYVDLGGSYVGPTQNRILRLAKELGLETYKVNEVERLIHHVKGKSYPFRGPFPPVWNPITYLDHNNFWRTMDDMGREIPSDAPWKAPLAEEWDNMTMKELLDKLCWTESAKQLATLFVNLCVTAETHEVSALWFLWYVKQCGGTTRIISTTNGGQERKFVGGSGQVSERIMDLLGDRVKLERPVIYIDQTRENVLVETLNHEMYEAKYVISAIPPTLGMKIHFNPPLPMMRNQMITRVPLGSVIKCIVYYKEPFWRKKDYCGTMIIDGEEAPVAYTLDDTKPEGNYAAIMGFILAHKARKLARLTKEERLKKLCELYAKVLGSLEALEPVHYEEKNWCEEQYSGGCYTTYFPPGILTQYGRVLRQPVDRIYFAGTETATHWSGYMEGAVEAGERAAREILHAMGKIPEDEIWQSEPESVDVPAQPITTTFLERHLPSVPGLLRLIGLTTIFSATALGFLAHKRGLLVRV
As to the kind of experiment: Inhibition of human recombinant MAO-B expressed in baculovirus infected BTI-TN5B1-4 cells using p-tyramine as substrate assessed as reduction in H2O2 production preincubated for 15 mins followed by substrate addition measured after 15 mins by Amplex red dye based fluorescence assay. It counts as cell-based.

The species named for data set [2] is Homo sapiens. In words: Selectivity index, ratio of IC50 for human recombinant MAO-A expressed in baculovirus infected BTI-TN5B1-4 cells to IC50 for human recombinant MAO-B expressed in baculovirus infected BTI-TN5B1-4 cells. Summed up:
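IC50 values for hMAO-A and hMAO-B were obtained in the same p-tyramine/Amplex Red assay (15 min pre-incubation, 37 °C, 15 min fluorescence read). Each IC50 came from linear least-squares regression of % inhibition versus log molar concentration, using 4–6 concentrations giving 20–80% inhibition. Selectivity was taken as IC50(MAO-A)/IC50(MAO-B).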

The target in data set [3] is T2, Amine oxidase [flavin-containing] A (Homo sapiens, UniProt P21397).
T2 sequence (P21397 whole entry): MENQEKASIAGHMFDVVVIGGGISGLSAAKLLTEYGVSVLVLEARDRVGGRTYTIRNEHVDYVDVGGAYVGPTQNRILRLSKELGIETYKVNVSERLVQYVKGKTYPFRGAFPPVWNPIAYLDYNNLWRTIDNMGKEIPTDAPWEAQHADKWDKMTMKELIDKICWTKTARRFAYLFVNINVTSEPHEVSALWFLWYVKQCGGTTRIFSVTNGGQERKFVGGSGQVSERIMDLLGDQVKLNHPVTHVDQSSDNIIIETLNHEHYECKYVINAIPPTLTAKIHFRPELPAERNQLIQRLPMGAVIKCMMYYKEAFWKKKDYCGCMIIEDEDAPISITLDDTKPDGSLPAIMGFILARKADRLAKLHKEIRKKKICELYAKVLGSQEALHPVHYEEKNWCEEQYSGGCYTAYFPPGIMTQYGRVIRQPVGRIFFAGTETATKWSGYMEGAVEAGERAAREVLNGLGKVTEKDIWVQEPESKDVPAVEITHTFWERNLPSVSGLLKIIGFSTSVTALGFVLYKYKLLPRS
As to the kind of experiment: Inhibition of human recombinant MAO-A expressed in baculovirus infected BTI-TN5B1-4 cells using p-tyramine as substrate assessed as reduction in H2O2 production at 100 uM preincubated for 15 mins followed by substrate addition measured after 15 mins by Amplex red dye based fluorescence assay. As to conditions: 0.25 h; call rule not given here. In a few lines: (§1)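 Microsomal hMAO-A (1.1 µg protein) or hMAO-B (7.5 µg protein) from baculovirus-infected insect cells was used, with each amount adjusted to an oxidation rate of 165±2 pmol p-tyramine/min. Enzyme and test drug in 0.5M sodium phosphate pH 7.4 were pre-incubated 15 min at 37 °C. The reaction was started with final 200 µM Amplex Red, 1 U/mL HRP and 1 mM p-tyramine. Resorufin fluorescence (ex 545/em 590 nm) was followed for 15 min at 37 °C, background without enzyme was subtracted, and controls received vehicle.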

Data set [4] has as its system SH-SY5Y. In words: Cytotoxicity against human SH-SY5Y cells at 10 uM after 24 hrs by MTT assay. Type of data set: cell-based. Summed up: (§2)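 SH-SY5Y neuroblastoma cells were seeded at 1.10⁶/mL and incubated overnight. Compounds in DMSO (1%) were added, with 1% DMSO-treated cells as negative control, for 24 h. MTT solution (5 mg/ml in PBS, 10%) was then added for 2 h at 37 °C, and the crystals were dissolved in DMSO. A540 was read, and viability was taken as % of negative-control absorbance.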
(In general: Tetrazolium dyes change colour on reduction, which living cells bring about.)

Data set [5] deals with T1, Amine oxidase [flavin-containing] B. As to the kind of experiment: Inhibition of human recombinant MAO-B expressed in baculovirus infected BTI-TN5B1-4 cells using p-tyramine as substrate assessed as reduction in H2O2 production at 100 uM preincubated for 15 mins followed by substrate addition measured after 15 mins by Amplex red dye based fluorescence assay relative to control. As to conditions: 0.25 h.

For data set [6], the system named is SH-SY5Y. As to the kind of experiment: Cytotoxicity against human SH-SY5Y cells at 20 uM after 24 hrs by MTT assay. Type of data set: cell-based. Summed up:
as §2

Data set [7] deals with T1, Amine oxidase [flavin-containing] B. In words: Inhibition of human recombinant MAO-B expressed in baculovirus infected BTI-TN5B1-4 cells using p-tyramine as substrate assessed as reduction in H2O2 production at 100 uM preincubated for 15 mins followed by substrate addition measured after 15 mins by Amplex red dye based fluorescence assay. As to conditions: 0.25 h. In a few lines:
as §1

`COc1cccc2cc(-c3ccc(Cl)nn3)c(=O)oc12`: in data set [1], the IC50 was 30.1 µM. The Ratio IC50 in data set [2] is greater than 3.3. In data set [3], the “inhibition (INH)” value is “Not Active”. The Activity entry in data set [4] is given as “Non-Toxic”.

In the case of `Cc1cccc2cc(-c3ccc(Cl)nn3)c(=O)oc12`, the IC50 in data set [1] stood at 22.7 µM. The Ratio IC50 in data set [2] is greater than 4.4. The “inhibition (INH)” value in data set [3] is “Not Active”. Moreover, in data set [4], the Activity result was “Non-Toxic”.

In the case of `COc1ccc(-c2cc3ccc(C)cc3oc2=O)nn1`, the IC50 in data set [1] was 13.5 µM. For the same compound, in data set [2], the Ratio IC50 is greater than 7.4. For the same compound, in data set [3], the “inhibition (INH)” value is on record as “Not Active”. In addition, the Activity result in data set [4] is “Non-Toxic”.

As for `Cc1cccc2cc(-c3ccc(Br)nn3)c(=O)oc12`, the IC50 in data set [1] amounted to 2.64 µM. Moreover, the Ratio IC50 in data set [2] is greater than 37.9. Besides, in data set [3], the “inhibition (INH)” value is on record as “Not Active”. Further, the Activity entry in data set [4] is reported as “Non-Toxic”.

For `COc1ccc(-c2cc3cc(C)ccc3oc2=O)nn1`, in data set [1], the half-maximal inhibitory concentration (IC50) amounted to 17.6 µM. In addition, the Ratio IC50 in data set [2] was greater than 5.7. Moreover, in data set [3], the “inhibition (INH)” value is reported as “Not Active”. In addition, the Activity entry in data set [4] is given as “Non-Toxic”.

On to `COc1ccc2cc(-c3ccc(OC)nn3)c(=O)oc2c1`, for which the “inhibition (INH)” value in data set [3] is reported as “Not Active”. The Activity result in data set [4] is listed as “Non-Toxic”. Also, the inhibition at 100 µM in data set [5] lay within 45 to 50%.

Consider `COc1ccc2oc(=O)c(-c3ccc(Cl)nn3)cc2c1`, for which the half-inhibitory concentration (IC50) in data set [1] was 8.8 µM. Further, the Ratio IC50 in data set [2] is greater than 11.4. The “inhibition (INH)” value in data set [3] is recorded as “Not Active”. Besides, the Activity result in data set [4] is reported as “Non-Toxic”.

Take `COc1ccc2cc(-c3ccc(Cl)nn3)c(=O)oc2c1`: the IC50 in data set [1] was determined as 19.2 µM. Further, the Ratio IC50 in data set [2] is greater than 5.2. Further, the “inhibition (INH)” value in data set [3] is reported as “Not Active”. For the same compound, the Activity result in data set [4] is recorded as “Non-Toxic”.

As for `COc1cccc2cc(-c3ccc(Br)nn3)c(=O)oc12`, the half-maximal inhibitory concentration (IC50) in data set [1] was found to be 12.8 µM. The Ratio IC50 in data set [2] was greater than 7.8. Moreover, the “inhibition (INH)” value in data set [3] was “Not Active”. Also, in data set [4], the Activity result is reported as “Non-Toxic”.

For `COc1ccc2cc(-c3ccc(Br)nn3)c(=O)oc2c1`, the IC50 in data set [1] turned out to be 3.05 µM. In data set [2], the Ratio IC50 was greater than 32.8. In addition, the “inhibition (INH)” value in data set [3] is recorded as “Not Active”. Further, the Activity entry in data set [4] is on record as “Non-Toxic”.

Turning to `Cc1ccc2oc(=O)c(-c3ccc(Cl)nn3)cc2c1`, the IC50 in data set [1] amounted to 13.5 µM. In addition, the Ratio IC50 in data set [2] was greater than 7.4. For the same compound, the “inhibition (INH)” value in data set [3] was “Not Active”. In addition, in data set [4], the Activity result was “Non-Toxic”.

With `Cc1ccc2oc(=O)c(-c3ccc(Br)nn3)cc2c1`, the IC50 in data set [1] amounted to 2.16 µM. Further, the Ratio IC50 in data set [2] is greater than 46.3. Besides, the “inhibition (INH)” value in data set [3] is recorded as “Not Active”. Further, in data set [4], the Activity result is given as “Non-Toxic”.

For `COc1ccc(-c2cc3cccc(C)c3oc2=O)nn1`, the concentration for half-maximal inhibition (IC50) in data set [1] is 5.35 µM. Also, in data set [2], the Ratio IC50 is greater than 18.7. In addition, in data set [3], the “inhibition (INH)” value is “Not Active”. The Activity result in data set [4] was “Non-Toxic”.

As for `COc1ccc(-c2cc3cccc(OC)c3oc2=O)nn1`, the Activity result is recorded as “Toxic” in data set [6] and “Non-Toxic” in data set [4]. Also, the “inhibition (INH)” value in data set [3] and in data set [7] was “Not Active” each time.

Turning to `Cc1ccc2cc(-c3ccc(Cl)nn3)c(=O)oc2c1`, the IC50 in data set [1] turned out to be 2.51 µM. For the same compound, the Ratio IC50 in data set [2] is greater than 39.8. In addition, the “inhibition (INH)” value in data set [3] is given as “Not Active”. Moreover, the Activity result in data set [4] is “Non-Toxic”.

Turning to `COc1ccc2oc(=O)c(-c3ccc(Br)nn3)cc2c1`, in data set [1], the 50% inhibitory concentration (IC50) amounted to 0.56 µM. Further, the Ratio IC50 in data set [2] was greater than 179. For the same compound, the “inhibition (INH)” value in data set [3] is “Not Active”. For the same compound, the Activity result in data set [4] is recorded as “Non-Toxic”.

In the case of `Cc1ccc2cc(-c3ccc(Br)nn3)c(=O)oc2c1`, the half-inhibitory concentration (IC50) in data set [1] amounted to 0.75 µM. The Ratio IC50 in data set [2] is greater than 133. Moreover, the “inhibition (INH)” value in data set [3] was “Not Active”. In addition, the Activity entry in data set [4] is “Non-Toxic”.

For `COc1ccc2oc(=O)c(-c3ccc(OC)nn3)cc2c1`, the IC50 in data set [1] was found to be 11.1 µM. Further, in data set [2], the Ratio IC50 was greater than 9. The “inhibition (INH)” value in data set [3] is “Not Active”. The Activity entry in data set [4] is reported as “Non-Toxic”.

As a reminder, the IC50 is the concentration that inhibits the measured activity by half. In general, inhibition refers to the share of the control response that was lost under treatment.
